ROMK mod: human ROMK K+ channel modulation, primary screen | P48048 | Tet-inducible ROMK, thallium flux fluorescence; actives lie on both sides | B-score at 10 µM | actives 2% (n = 130,000) | AID 1918;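 active = signal ratio slope over the read window, or its plate-corrected B-score, at least 3 SD from the plate mean, either direction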;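 also: B-score of the F/F0 ratio slope over 7 to 12 s after thallium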
Target sequence (P48048 whole entry, looked up): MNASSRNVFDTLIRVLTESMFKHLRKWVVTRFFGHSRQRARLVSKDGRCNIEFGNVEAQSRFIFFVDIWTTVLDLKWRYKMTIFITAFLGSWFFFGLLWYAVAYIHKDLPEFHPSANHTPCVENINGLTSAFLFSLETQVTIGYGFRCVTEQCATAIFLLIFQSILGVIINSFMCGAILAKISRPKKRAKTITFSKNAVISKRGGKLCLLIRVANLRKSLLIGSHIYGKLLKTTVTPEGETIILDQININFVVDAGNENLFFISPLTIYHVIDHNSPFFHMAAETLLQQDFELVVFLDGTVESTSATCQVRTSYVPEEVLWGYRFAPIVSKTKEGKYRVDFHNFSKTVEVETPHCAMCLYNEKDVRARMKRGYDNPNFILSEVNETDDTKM
Biofilm kill mix: mixture kills Candida albicans biofilm cells | C. albicans biofilm persisters + clotrimazole, fluorescence viability; primary screen in compound mixtures of four per well | inhibition, % at 7.6 µM | actives 0.02% (n = 120,000) | AID 1242;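 active = inhibition above 30.3% in the primary screen of four-compound pools, then above 30% when the compound was retested; inconclusive = passed the primary limit but could not be retested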;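 also: compounds exposed to preformed 24 h biofilms for 48 h; 0% = untreated biofilm control and 100% = clotrimazole plus chlorhexidine kill blank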
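Test system: C. albicans biofilms. Buffer or medium: RPMI/MOPS medium, pH 7.0. Timing: 48 h compound exposure at 37 °C. Technique: Alamar Blue fluorescence. Evaluation: percent inhibition of biofilm viability.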
ROMK retest: retested hit modulating human ROMK potassium channel. shares compounds with ROMK mod. ROMK thallium flux, fluorescence ratio; active compounds read low. normalized thallium flux (F/F0 slope) at 10 µM. actives 54% (n = 3,000);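 active = Flux at 10 µM at least 3 SD below or above vehicle control mean in one or both replicates; inconclusive = no clear call, values can overlap the other calls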
* marks the source's active call; other numbers are inactive results; ? = inconclusive; / = not tested or not shown. This is one part of a sample in which hits are shown more often than they occur.

SMILES	ROMK mod	Biofilm kill mix	ROMK retest
O=C(CN1C(=O)c2ccccc2C1=O)N1CCN(c2ccccc2)CC1	0.69	/	/
CC1(C)NC(=O)N(CC(O)COc2ccccc2C(=O)Nc2ccccc2)C1=O (configuration not stated)	0.14	/	/
O=C(Nc1ccccc1C(=O)O)c1ccc(Br)c(S(=O)(=O)NCc2ccccc2)c1	-0.038	-1	/
CC1(C)CNC(=O)c2sc(NC(=O)c3ccccc3Cl)nc2C1	-0.32	-2	0.076
CCOC(=O)c1c(NC(=O)CSc2nc3nc(C)cc(C)n3n2)sc(CC)c1C	-0.12	6	/
NC(=O)CSc1nnc(SCc2ccc(F)cc2)s1	0.063	9	/
O=C(O)C1CCN(S(=O)(=O)/C=C/c2ccccc2)CC1	2.4	/	/
COC(CNC(=O)C1CC(=O)N(CCc2ccccc2)C1)OC (configuration not stated)	1.6	/	/
FC(F)(F)c1nnc2ccc(NCc3ccccc3)nn12	-0.31	16	/
CN(C)c1ccc(P(=O)(OCc2ccccc2)C(O)c2ccccc2)cc1 (configuration not stated)	/	10	/
COc1ccccc1C(C)NCC(=O)Nc1c(F)cccc1F (configuration not stated)	-1.1	2	/
O=C1NC(c2ccccc2)=C(c2ccc3ccccc3n2)C(c2ccccc2)N1 (configuration not stated)	1	14	/
O=C(O)CCCN1C(=O)/C(=C/c2cn(-c3ccccc3)nc2-c2cccs2)SC1=S	-3.4*	16	?
Cc1cccn2c(=O)c3cc(S(=O)(=O)c4ccccc4)c(=N)n(CC4CCCO4)c3nc12 (configuration not stated)	0.08	21	/
Nc1nc(NCc2ccco2)nc(Nc2ccc(F)cc2)c1[N+](=O)[O-]	/	20	/
CC(C)COc1ccc(C(=O)OC2CC(C)(C)OCC2CN(C)C)cc1 (configuration not stated)	-3.7*	/	0.055*
CC(C)N(C)CCOC(=O)C1COc2ccccc2O1 (configuration not stated)	0.68	24	/
Cc1cccnc1NC(=O)NC(=O)c1ccc(C(C)(C)C)s1	0.23	32	/
COC(=O)c1cc(NC(=O)c2ccccc2)c(=O)oc1C/C=N\OCc1ccc(Cl)cc1Cl	-2.8*	/	0.065*
COc1ccc(C2=NOC(C(=O)NCc3cccs3)C2)cc1OC (configuration not stated)	0.92	/	/
CCS(=O)(=O)c1ccc(O)c(NC(=O)Nc2ccc(C(C)(C)C)cc2)c1	-2.5*	13	0.08
N#CC1=C(N)Oc2nc(-c3ccccc3)[nH]c2C1c1cccnc1 (configuration not stated)	-0.81	/	/
O=C1c2cccc3cccc(c23)C(=O)N1OS(=O)(=O)c1ccc(Br)cc1	/	2	/
COc1ccc(C(=O)n2nc(C)cc2Nc2ccccc2)cc1	1.8*	/	?
O=C(Nc1ccc(S(=O)(=O)Nc2ncccn2)cc1)c1ccccc1NS(=O)(=O)c1ccc(Cl)cc1	/	18	/
SMILES	ROMK mod	Biofilm kill mix	ROMK retest
CCCNc1nc(Cl)nc(NCc2cccnc2)n1	-1.5	25	/
O=C(O)CCN1C(=O)CC(N2C(=O)/C(=C/c3ccc(Cl)cc3)SC2=S)C1=O (configuration not stated)	-2*	17	0.044*
Cc1cc(C)c2c(N)c(C(=O)c3ccccc3)sc2n1	0.29	9	/
O=C(Nc1ccc2c(c1)OCO2)c1cc(-c2ccncc2)nc2ccccc12	/	1	0.068*
Cc1ccc(OCCNC(=O)C(=O)NCc2ccco2)cc1	3*	10	0.1*
CN(O)/C=N/C(=S)Nc1ccc(Cl)cc1Cl	2.4*	21	0.08
COc1cc(-c2nc(-c3ccc(NC(=O)c4ccc5c(c4)OCO5)cc3)no2)cc(OC)c1OC	0.26	/	/
CCOc1ccc2cc(C3CC(c4ccco4)=NN3S(C)(=O)=O)c(=O)[nH]c2c1 (configuration not stated)	/	15	/
CC12COC3(C(=O)Nc4ccc(F)cc4)CC1CCC32C (configuration not stated)	/	13	/
COC(=O)c1c(NC(=O)COC(=O)Cn2cnc3ccccc32)sc2c1CCCC2	-0.36	3	/
COc1ccc(-c2cc(C(=O)Nc3cc(C)nn3-c3ccccc3)no2)cc1OC	3.7*	16	0.077
O=C(Oc1coc(CSc2ncccn2)cc1=O)c1ccccc1[N+](=O)[O-]	0.041	11	0.088
COc1cccc(C(=O)N(C)c2nnc(-c3ccncc3)s2)c1	/	/	0.081
CN(C(=S)Nc1ccc(F)cc1)C1(c2ccccc2Cl)CCCCC1=O (configuration not stated)	/	/	0.08
CCN(C(=O)CN1CCOCC1)c1c(N)n(Cc2ccccc2)c(=O)[nH]c1=O	-0.51	3	/
CC(=O)NC(Cc1cccc(F)c1)C(=O)NC1CCN(C(=O)c2ccc(C)cc2)CC1 (configuration not stated)	1.1	13	/
COc1cc(/C=N/NC(=O)C(=O)NCC2CCCO2)cc(Cl)c1O (configuration not stated)	/	26	/
CCC(C)C(=O)Nn1c(C2CC2)nc2cc(OC)c(OC)cc2c1=O (configuration not stated)	1	5	/
Cc1ccc(NC(=O)CSc2ncc3ccccn23)cc1C	-1.1	-1	/
Cc1ccc(CS/C(Nc2ccccc2C)=C(\C#N)C(N)=O)c(C)c1	0.39	18	/
COc1ccc(Br)cc1CNC(=O)CCCc1cn(C)c2ccccc12	-0.04	18	/
O=C(Nc1nnc(-c2cccs2)s1)c1cccc(F)c1	0.6	3	/
O=C(/C=C/c1ccco1)Nc1nc(-c2ccccn2)cs1	0.6	11	/

Bioassay records deposited in PubChem by several laboratories.
